According to ChEMBL document CHEMBL1127444, “Aza-tricyclic substance P antagonists” (J Med Chem, 1994):

Experiments:
[1] = target: Substance-P receptor (Homo sapiens, UniProt P25103); assay: Tested in vitro for the binding affinity towards NK1 receptor in human IM-9 cells using [125I]-labeled bolton-hunter substance P as ligand; type: cell-based
Outline: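 IC50 from six-point concentration–response curves, each concentration in duplicate. Mean ± SEM of three separate experiments.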

[2] = organism: Cavia porcellus; assay: Inhibition of capsaicin-induced plasma extravasation in guinea pig ureter; type: functional
Outline: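 Male Hartley guinea pigs (300–400 g), fasted overnight, anaesthetised with pentobarbital 25 mg/kg. Compound given po 1 h before capsaicin, at four doses. Evans Blue 30 mg/kg iv, then 5 min later 30 μM capsaicin in 0.1% BSA Krebs bicarbonate, 10 mL per animal. Killed 10 min later. Ureter extracted in formamide at 60 °C for 24 h and OD read at 600 nm. ED50 with 95% confidence limits.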

Chain of Substance-P receptor (P25103 whole entry): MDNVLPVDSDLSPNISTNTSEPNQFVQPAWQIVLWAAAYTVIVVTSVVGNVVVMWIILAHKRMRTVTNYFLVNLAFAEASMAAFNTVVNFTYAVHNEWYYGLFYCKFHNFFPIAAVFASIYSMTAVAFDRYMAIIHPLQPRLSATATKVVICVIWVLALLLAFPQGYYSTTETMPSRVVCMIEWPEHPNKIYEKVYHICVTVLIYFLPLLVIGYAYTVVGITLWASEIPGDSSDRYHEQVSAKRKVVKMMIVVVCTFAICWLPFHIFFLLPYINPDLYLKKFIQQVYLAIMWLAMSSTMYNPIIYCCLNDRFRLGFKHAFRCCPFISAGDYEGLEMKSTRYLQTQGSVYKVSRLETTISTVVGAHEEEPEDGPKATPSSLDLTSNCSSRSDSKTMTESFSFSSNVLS

SMILES | IC50 [1] | ED50 [2]
Clc1ccccc1CN[C@H]1C2C3CCCC2CN(C3)[C@H]1C(c1ccccc1)c1ccccc1 | 39 nM | 
c1ccc(CNC2C3CC4CCC(C3)N4[C@H]2C(c2ccccc2)c2ccccc2)cc1 (stereo not given in full) | 68 nM | 
c1ccc(CN[C@H]2C3C4CCCC3CN(C4)[C@H]2C(c2ccccc2)c2ccccc2)cc1 | 230 nM | 
COc1ccccc1CNC1C2CC3CCOC(C2)N3[C@H]1C(c1ccccc1)c1ccccc1 (stereo not given in full) | 7.2 nM | 
COc1ccccc1CN[C@H]1C2C3CCCC2CN(C3)[C@H]1C(c1ccccc1)c1ccccc1 |  | 4.43 mg/kg
Clc1ccccc1CNC1C2CC3CCC(C2)N3[C@H]1C(c1ccccc1)c1ccccc1 (stereo not given in full) | 7.1 nM | 
FC(F)(F)c1ccccc1CNC1C2CC3CCCC(C2)N3[C@H]1C(c1ccccc1)c1ccccc1 (stereo not given in full) | 4400 nM | 
COc1ccccc1CNC1C2CC3CCC(C2)N3[C@H]1C(c1ccccc1)c1ccccc1 (stereo not given in full) | 0.92 nM | 4.13 mg/kg
c1ccc(CNC2C3CC4CCCC(C3)N4[C@H]2C(c2ccccc2)c2ccccc2)cc1 (stereo not given in full) | 170 nM | 
Clc1ccccc1CNC1C2CC3CCCC(C2)N3[C@H]1C(c1ccccc1)c1ccccc1 (stereo not given in full) | 58 nM | 
COc1ccccc1CNC1C2C3CCC2CN(C3)[C@H]1C(c1ccccc1)c1ccccc1 (stereo not given in full) | 2.4 nM | 2.61 mg/kg
COc1ccccc1CNC1C2CC3CCCC2CN3[C@H]1C(c1ccccc1)c1ccccc1 (stereo not given in full) | 1.9 nM | 
COc1ccccc1CN[C@H]1C2CCN(CC2)[C@H]1C(c1ccccc1)c1ccccc1 [CP-96345] |  | 2.83 mg/kg
